In assay [1] the test system is Bacillus subtilis. Nature of the assay: (§1) Inhibition of Bacillus subtilis DNA polymerase 3C assessed as incorporation of [3H]TMP into activated calf thymus DNA incubated with dATP, dCTP and [3H]TTP in absence of dGTP. To be noted: concentration not given here. Put shortly: (§2)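 Recombinant B. subtilis pol IIIC assayed on activated calf thymus DNA with dATP, dCTP and [³H]TTP, without competitor dGTP. Read-out was [³H]TMP incorporation. Ki values are averages of at least two independent experiments.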

Assay [2] deals with Escherichia coli. Nature of the assay: Antibacterial activity against Escherichia coli J-53 after 16 to 24 hrs by twofold serial dilution method. It is filed as functional.
Assay [3] relates to Enterococcus faecalis. Nature of the assay: Antibacterial activity against Enterococcus faecalis ATCC 29212 after 16 to 24 hrs by twofold serial dilution method. It is filed as functional.
Assay [4] deals with Bacillus subtilis. Put plainly: Antibacterial activity against Bacillus subtilis BD54 after 16 to 24 hrs by twofold serial dilution method. In kind it is functional.
In assay [5] the test system is Escherichia coli. Nature of the assay: (§3) Inhibition of Escherichia coli DNA polymerase 3E assessed as incorporation of [3H]TMP into activated calf thymus DNA incubated with dATP, dCTP and [3H]TTP in absence of dGTP. The note with it: concentration not given here. The gist of the method: (§4)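 Enzymes: recombinant B. subtilis pol IIIE and E. coli three-subunit pol III core. Each was assayed with activated calf thymus DNA, dATP, dCTP and [3H]TTP, without the competitor dGTP. [3H]TMP incorporation was measured and Ki derived. Values are averages of at least two independent experiments.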

The subject of assay [6] is Bacillus subtilis. Put plainly: (§5) Inhibition of Bacillus subtilis DNA polymerase 3E assessed as incorporation of [3H]TMP into activated calf thymus DNA incubated with dATP, dCTP and [3H]TTP in absence of dGTP. The note with it: concentration not given here. Also noted: concentration or dose not given beside the values. Put shortly: as §4
For assay [7], the system named is Staphylococcus aureus. Put plainly: Antibacterial activity against Staphylococcus aureus ATCC 13709 (Smith) after 16 to 24 hrs by twofold serial dilution method. It is filed as functional.
For assay [8], the system named is Staphylococcus aureus. Put plainly: Antibacterial activity against methicillin-resistant Staphylococcus aureus ATCC 1094 after 16 to 24 hrs by twofold serial dilution method. It is filed as functional.
Assay [9] relates to Enterococcus faecalis. Put plainly: Antibacterial activity against vancomycin-resistant Enterococcus faecalis after 16 to 24 hrs by twofold serial dilution method.
The subject of assay [10] is Staphylococcus aureus. Nature of the assay: Antibacterial activity against Staphylococcus aureus ATCC 25923 after 16 to 24 hrs by twofold serial dilution method. In kind it is functional.
Assay [11] is described as follows: as §1. The gist of the method:
as §2

Assay [12] relates to Staphylococcus aureus. Nature of the assay: Antibacterial activity against Staphylococcus aureus Smith infected Swiss-webster mouse assessed as mouse survival at 100 mg/kg, ip administered 15 mins post-infection for 24 hrs relative to control. The note with it: route intraperitoneal. In kind it is functional. The gist of the method:
(§6)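 Male pathogen-free Swiss–Webster mice, 20–24 g, with free access to food and water. S. aureus Smith grown to log phase at 37 °C in LB, with CFU estimated from OD600. Cells washed in cold broth and injected IP in 0.5 mL broth. Groups of 5 or 10 mice dosed IP 15 min post-infection with vehicle (10% DMSO/peanut oil) or compound in vehicle. Daptomycin 30 mg/Kg in saline served as control.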

Assay [13] relates to Enterococcus faecium. Put plainly: Antibacterial activity against Enterococcus faecium ATCC 19434 after 16 to 24 hrs by twofold serial dilution method. In kind it is functional.
The subject of assay [14] is Staphylococcus aureus. Nature of the assay: Antibacterial activity against Staphylococcus aureus Smith infected Swiss-webster mouse assessed as mouse survival at 30 mg/kg, ip administered 15 mins post-infection for 24 hrs relative to control. In kind it is functional. The note with it: route intraperitoneal. Put shortly:
as §6

Assay [15] can be described thus: as §5. Put shortly: as §4
Assay [16] can be described thus: as §3. Put shortly:
as §4

The test system of assay [17] is Staphylococcus aureus. Nature of the assay: Antibacterial activity against Staphylococcus aureus Smith infected Swiss-webster mouse assessed as mouse survival at 10 mg/kg, ip administered 15 mins post-infection for 24 hrs relative to control. In kind it is functional. To be noted: route intraperitoneal. Put shortly: as §6
Assay [18] deals with Staphylococcus aureus. Put plainly: Antibacterial activity against Staphylococcus aureus Smith infected Swiss-webster mouse assessed as mouse survival at 60 mg/kg, ip administered 15 mins post-infection for 24 hrs relative to control. It is filed as functional. The note with it: route intraperitoneal. The gist of the method: as §6

The structures appear in SMILES notation. pKi: −log10 of the molar value. In brackets after ≈: the same amount, converted by molar mass.

One may read the inhibition as the share of the control response that was lost under treatment. As a reminder, the MIC is the least concentration at which growth counts as inhibited. For `COCCCCn1cnc2c(=O)[nH]c(NCc3ccc(Cl)c(Cl)c3)nc21`, the inhibition in assay [1], in assay [5] and in assay [6] was under 10% in each case. Moreover, the MIC in assay [2], in assay [3], in assay [4], in assay [7], in [8] and in [9] was over 80 µg/mL in each case. The compound also registered an MIC in assay [10] of over 80 µg/mL.
In general, pKi refers to −log10 of the Ki, conventionally taken in molar units. As for `CCc1cc(Nc2cc(=O)n(CCCCO)c(=O)[nH]2)ccc1C`, the pKi in [11] was 7.20. The results for the MIC in assay [2], in assay [4] and in [9] were over 80 µg/mL, under 1.25 µg/mL and 5 µg/mL (≈ 15.8 µM), respectively. Moreover, in assay [5], the inhibition is under 10%. Besides, the survival at 100 mg/kg in assay [12] turned out to be 80%.
As to `CCc1cc(Nc2nc3ncn(CCCCCOC)c3c(=O)[nH]2)ccc1C`, the MIC is 10 µg/mL (≈ 27.1 µM) in assay [13]; over 80 µg/mL in [2]; 1.25 µg/mL (≈ 3.38 µM) in assay [4]; 2.5 µg/mL (≈ 6.77 µM) in [8]; 5 µg/mL (≈ 13.5 µM) in assay [9]. Further, the pKi was 6.59 in [11] and 3.40 in assay [15]. For the same compound, the survival at 30 mg/kg in assay [14] worked out at 20%. Besides, in [12], the survival at 100 mg/kg came to 40%.
`COCCCCn1c(C)nc2cc(NCc3ccc(Cl)c(Cl)c3)[nH]c(=O)c21`: the MIC in assay [13] was 80 µg/mL (≈ 195 µM); in assay [2] it was 80 µg/mL (≈ 195 µM); in assay [3], 80 µg/mL (≈ 195 µM); in assay [4], 6.25 µg/mL (≈ 15.3 µM); in assay [8], 5 µg/mL (≈ 12.2 µM); in [9], 20 µg/mL (≈ 48.9 µM). The same compound displayed an MIC in assay [10] of 60 µg/mL (≈ 147 µM). Besides, the results for the pKi in assay [11], in assay [16] and in assay [15] were 5.90, 3.37 and 5.60, respectively.
Turning to `COCCCCCn1cnc2cc(NCc3ccc(Cl)c(Cl)c3)[nH]c(=O)c21`, the MIC in assay [13] is 1.25 µg/mL (≈ 3.05 µM); in [2], over 80 µg/mL; in assay [4], 1.25 µg/mL (≈ 3.05 µM); in assay [7], 1.25 µg/mL (≈ 3.05 µM); in assay [8], 2.5 µg/mL (≈ 6.11 µM); in [9], 5 µg/mL (≈ 12.2 µM). The compound also had an MIC in [10] of 2.5 µg/mL (≈ 6.11 µM). In addition, the results for the pKi in assay [11], in [16] and in assay [15] were 6.80, 4.09 and 6.38, respectively. In assay [12], the survival at 100 mg/kg turned out to be 40%.
For `CCCCCCCCCC(=O)N[C@@H](Cc1c[nH]c2ccccc12)C(=O)N[C@H](CC(N)=O)C(=O)N[C@@H](CC(=O)O)C(=O)N[C@@H]1C(=O)NCC(=O)N[C@@H](CCCN)C(=O)N[C@@H](CC(=O)O)C(=O)N[C@H](C)C(=O)N[C@@H](CC(=O)O)C(=O)NCC(=O)N[C@H](CO)C(=O)N[C@@H]([C@H](C)CC(=O)O)C(=O)N[C@@H](CC(=O)c2ccccc2N)C(=O)O[C@@H]1C`, the survival at 10 mg/kg in [17] was 10%.
For the compound `CC(=O)OCCCCCn1cnc2nc(NCc3ccc(Cl)c(Cl)c3)nc(O)c21`, the MIC in [13] is 1.25 µg/mL (≈ 2.85 µM); in assay [2], over 80 µg/mL; in assay [3], 1.25 µg/mL (≈ 2.85 µM); in [4] it was 1.25 µg/mL (≈ 2.85 µM); in [7], 1.25 µg/mL (≈ 2.85 µM); in assay [8], 1.25 µg/mL (≈ 2.85 µM). The MIC in assay [9] was found to be 5 µg/mL (≈ 11.4 µM); in assay [10], 2.5 µg/mL (≈ 5.7 µM). In addition, the survival at 30 mg/kg in assay [14] was 50%. Further, the survival at 60 mg/kg in assay [18] amounted to 80%. Moreover, the survival at 10 mg/kg in assay [17] stood at 30%.

The record behind these values is ChEMBL document CHEMBL1795271, “7-Alkyl-N(2)-substituted-3-deazaguanines. Synthesis, DNA polymerase III inhibition and antibacterial activity” (Bioorg Med Chem Lett, 2011).
